Reference: ChEMBL document CHEMBL3792377, “Synthesis and characterization of a series of chiral alkoxymethyl morpholine analogs as dopamine receptor 4 (D4R) antagonists” (Bioorg Med Chem Lett, 2016)
Blank lines part the entries; values can stand above or below the compound they belong to.

How the values were obtained:
[1] = molecular target: D(1A) dopamine receptor (Homo sapiens, UniProt P21728); assay: Displacement of [3H]-SCH-23390 from human recombinant dopamine D1 receptor expressed in CHO cells at 10 uM relative to control; type: cell-based
Chain of D(1A) dopamine receptor (P21728 whole entry): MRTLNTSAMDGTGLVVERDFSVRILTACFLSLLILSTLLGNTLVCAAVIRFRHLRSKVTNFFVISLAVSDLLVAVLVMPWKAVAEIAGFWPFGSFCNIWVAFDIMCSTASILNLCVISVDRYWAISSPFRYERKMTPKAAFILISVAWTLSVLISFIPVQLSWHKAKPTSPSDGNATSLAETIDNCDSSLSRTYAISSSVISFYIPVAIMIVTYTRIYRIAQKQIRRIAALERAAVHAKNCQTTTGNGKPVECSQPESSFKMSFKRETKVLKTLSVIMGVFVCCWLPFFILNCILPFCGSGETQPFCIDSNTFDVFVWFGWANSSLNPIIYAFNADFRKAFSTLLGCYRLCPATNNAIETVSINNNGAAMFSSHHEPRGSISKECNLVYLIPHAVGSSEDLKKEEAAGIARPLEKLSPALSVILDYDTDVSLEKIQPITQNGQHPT
In short: (§1)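 Off-target dopamine receptor radioligand binding (D1, D2L, D2S, D3, D5), run as a contract assay. Test compound at a single concentration of 10 µM, reported as % inhibition of specific binding, measured in duplicate.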

[2] = molecular target: D(1B) dopamine receptor (Homo sapiens, UniProt P21918); assay: Displacement of [3H]-SCH-23390 from human recombinant dopamine D5 receptor expressed in CHO cells at 10 uM relative to control; type: cell-based; in short: as §1
Chain of D(1B) dopamine receptor (P21918 whole entry): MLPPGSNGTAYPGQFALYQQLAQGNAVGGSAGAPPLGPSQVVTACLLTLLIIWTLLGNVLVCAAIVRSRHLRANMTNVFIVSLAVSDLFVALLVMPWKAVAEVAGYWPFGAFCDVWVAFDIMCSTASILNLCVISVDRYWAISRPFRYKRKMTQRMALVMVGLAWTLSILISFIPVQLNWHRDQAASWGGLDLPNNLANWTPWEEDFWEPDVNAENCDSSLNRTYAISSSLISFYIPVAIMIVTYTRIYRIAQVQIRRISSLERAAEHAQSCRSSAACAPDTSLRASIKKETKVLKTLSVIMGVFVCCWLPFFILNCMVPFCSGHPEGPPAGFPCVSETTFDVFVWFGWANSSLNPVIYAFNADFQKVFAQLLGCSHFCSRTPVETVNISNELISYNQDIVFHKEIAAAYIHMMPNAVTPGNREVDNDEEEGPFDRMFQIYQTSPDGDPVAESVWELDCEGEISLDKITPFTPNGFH

[3] = molecular target: T1, D(2) dopamine receptor (Homo sapiens, UniProt P14416); assay: Displacement of [3H]-Spiperone from human recombinant dopamine D2L receptor expressed in CHO cells at 10 uM relative to control; type: cell-based; in short: as §1
T1 sequence (P14416 whole entry): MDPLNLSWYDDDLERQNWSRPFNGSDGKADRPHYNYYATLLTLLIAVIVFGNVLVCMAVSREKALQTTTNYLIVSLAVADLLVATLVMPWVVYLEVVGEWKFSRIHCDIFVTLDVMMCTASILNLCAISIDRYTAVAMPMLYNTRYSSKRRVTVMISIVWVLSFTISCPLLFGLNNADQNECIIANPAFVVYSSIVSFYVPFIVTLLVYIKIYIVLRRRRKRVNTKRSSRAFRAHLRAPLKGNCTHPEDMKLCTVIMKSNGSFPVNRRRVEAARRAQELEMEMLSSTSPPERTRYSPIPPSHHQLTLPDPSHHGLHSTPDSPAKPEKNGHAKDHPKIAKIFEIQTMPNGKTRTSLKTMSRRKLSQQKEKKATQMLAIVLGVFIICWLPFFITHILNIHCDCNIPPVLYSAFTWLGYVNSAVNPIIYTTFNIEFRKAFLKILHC

[4] = molecular target: T2, D(4) dopamine receptor (Homo sapiens, UniProt P21917); assay: Displacement of [3H]-Spiperone from human recombinant dopamine D4 receptor expressed in CHOK1 cells; type: cell-based, CHO-K1
T2 sequence (P21917 whole entry): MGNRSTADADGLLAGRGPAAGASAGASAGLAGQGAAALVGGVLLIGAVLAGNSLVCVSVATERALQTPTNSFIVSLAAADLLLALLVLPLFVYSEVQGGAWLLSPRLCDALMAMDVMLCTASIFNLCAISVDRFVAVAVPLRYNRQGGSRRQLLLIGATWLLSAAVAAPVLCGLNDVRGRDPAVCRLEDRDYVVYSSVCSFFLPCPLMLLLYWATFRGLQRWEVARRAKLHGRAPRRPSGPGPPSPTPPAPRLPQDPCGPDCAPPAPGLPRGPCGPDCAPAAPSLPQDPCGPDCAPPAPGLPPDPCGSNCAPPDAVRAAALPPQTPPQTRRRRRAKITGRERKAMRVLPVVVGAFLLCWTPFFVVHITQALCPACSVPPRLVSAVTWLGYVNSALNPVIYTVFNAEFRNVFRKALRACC
In short: (§2)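 Radioligand binding at human D4 receptor using [3H]-spiperone, run as a contract assay in duplicate. IC50 and Ki were derived from concentration–response data. Single-point values are % inhibition of specific binding at 10 µM test compound.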

[5] = test system: Plasma; assay: Fraction unbound in rat plasma by equilibrium dialysis method; type: ADME, cell-free
[6] = Fraction unbound in human plasma by equilibrium dialysis method; type: ADME, cell-free
[7] = molecular target: D(3) dopamine receptor (Homo sapiens, UniProt P35462); assay: Displacement of [3H]-Spiperone from human recombinant dopamine D3 receptor expressed in CHO cells at 10 uM relative to control; type: cell-based; in short: as §1
Chain of D(3) dopamine receptor (P35462 whole entry): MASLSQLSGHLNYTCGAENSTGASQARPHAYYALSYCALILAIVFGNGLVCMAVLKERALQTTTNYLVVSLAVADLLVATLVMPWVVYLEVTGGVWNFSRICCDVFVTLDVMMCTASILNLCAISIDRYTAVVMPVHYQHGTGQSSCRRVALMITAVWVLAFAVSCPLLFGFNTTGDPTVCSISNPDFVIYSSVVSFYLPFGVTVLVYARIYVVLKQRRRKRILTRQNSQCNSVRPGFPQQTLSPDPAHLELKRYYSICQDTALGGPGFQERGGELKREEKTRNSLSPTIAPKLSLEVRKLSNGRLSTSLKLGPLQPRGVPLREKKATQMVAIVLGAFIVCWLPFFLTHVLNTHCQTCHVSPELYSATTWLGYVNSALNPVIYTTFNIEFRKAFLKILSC

[8] = molecular target: T1, D(2) dopamine receptor; assay: Displacement of [3H]-Spiperone from human recombinant dopamine D2S receptor expressed in CHO cells at 10 uM relative to control; type: cell-based; in short: as §1
[9] = molecular target: T3, D(4) dopamine receptor (Homo sapiens) (UniProt P21917); assay: Displacement of [3H]-Spiperone from human recombinant dopamine D4 receptor expressed in CHOK1 cells at 10 uM relative to control; type: cell-based; conditions: CHO-K1; in short: as §2
T3 sequence (whole entry): T2 sequence (P21917 whole entry)

SMILES: COc1ccc(CN2CCO[C@H](COc3ccc(OC)cc3)C2)cc1
IC50 [4]: 380 nM
Ki [4]: 110 nM

SMILES: Clc1ccc(CN2CCO[C@H](COc3ccccn3)C2)cc1
IC50 [4]: 2630 nM
Ki [4]: 730 nM

SMILES: COc1ccc2[nH]cc(CN3CCO[C@H](COc4ccccc4)C3)c2c1
IC50 [4]: 460 nM
Ki [4]: 130 nM

SMILES: COc1cc(CN2CCO[C@H](COc3ccccn3)C2)ccc1Cl
inhibition [9]: 34%

SMILES: c1ccc(OC[C@@H]2CN(Cc3cn4ccccc4n3)CCO2)cc1
IC50 [4]: 590 nM
Ki [4]: 160 nM
Fu [5]: 0.215
Fu [6]: 0.057

SMILES: Fc1ccc(CN2CCO[C@H](COc3ccccc3)C2)cc1C(F)(F)F
IC50 [4]: 320 nM
Ki [4]: 89 nM

SMILES: Fc1ccc(CN2CCO[C@H](COc3ccccc3)C2)cc1F
IC50 [4]: 530 nM
Ki [4]: 150 nM

SMILES: COc1ccc(CN2CCO[C@H](COc3ccccn3)C2)cc1Cl
inhibition [9]: 37%

SMILES: COc1ccc(CN2CCO[C@@H](COc3ccccc3)C2)cc1Cl
inhibition [9]: 35%

SMILES: COc1ccc(CN2CCO[C@H](COc3cncnc3)C2)cc1
inhibition [9]: -4%

SMILES: FC1(F)Oc2ccc(CN3CCO[C@H](COc4ccccc4)C3)cc2O1
IC50 [4]: 260 nM
Ki [4]: 72 nM

SMILES: c1ccc(OC[C@@H]2CN(Cc3ccc4ccccc4n3)CCO2)cc1
IC50 [4]: 1110 nM
Ki [4]: 310 nM

Further compounds by falling IC50 [4], results first:

IC50 [4]: 210 nM
Ki [4]: 59 nM
SMILES: COc1ccc(CN2CCO[C@H](COc3cccnc3)C2)cc1

IC50 [4]: 180 nM
Ki [4]: 51 nM
SMILES: FC(F)(F)Oc1ccc(CN2CCO[C@H](COc3ccccc3)C2)cc1

IC50 [4]: 160 nM
Ki [4]: 44 nM
SMILES: COc1ccc(CN2CCO[C@H](COc3ccccc3)C2)cc1

IC50 [4]: 150 nM
Ki [4]: 43 nM
SMILES: COc1ccc(CN2CCO[C@H](COc3ccccc3)C2)cc1OC

IC50 [4]: 130 nM
Ki [4]: 37 nM
SMILES: c1ccc(OC[C@@H]2CN(Cc3cccc4cc[nH]c34)CCO2)cc1

IC50 [4]: 103 nM
Ki [4]: 47 nM
SMILES: Clc1ccc(CN2CCO[C@H](COc3cccnc3)C2)cc1

IC50 [4]: 100 nM
Ki [4]: 29 nM
Fu [5]: 0.008
Fu [6]: 0.004
SMILES: Clc1ccc(CN2CCO[C@H](COc3cccc(Cl)n3)C2)cc1

IC50 [4]: 69 nM
Ki [4]: 19.1 nM
Fu [5]: 0.012
Fu [6]: 0.006
SMILES: Fc1cc(CN2CCO[C@H](COc3ccccc3)C2)ccc1Cl

IC50 [4]: 65 nM
Ki [4]: 18.1 nM
inhibition [8]: < 50%
SMILES: c1ccc(OC[C@@H]2CN(Cc3n[nH]c4ccccc34)CCO2)cc1

inhibition [1]: < 50%
inhibition [2]: < 50%
inhibition [3]: 64%
IC50 [4]: 58 nM
Ki [4]: 15.9 nM
Fu [5]: 0.069
Fu [6]: 0.035
inhibition [7]: < 50%
inhibition [8]: 64%
SMILES: c1ccc(OC[C@@H]2CN(Cc3ccc4[nH]ccc4c3)CCO2)cc1

IC50 [4]: 58 nM
Ki [4]: 16.1 nM
SMILES: CSc1ccc(CN2CCO[C@H](COc3ccccc3)C2)cc1

inhibition [1]: < 50%
inhibition [2]: < 50%
inhibition [3]: 88%
IC50 [4]: 47 nM
Ki [4]: 13.1 nM
inhibition [7]: 76%
inhibition [8]: 82%
SMILES: COc1ccc(CN2CCO[C@H](COc3ccc(F)cc3)C2)cc1

IC50 [4]: 45 nM
Ki [4]: 12.3 nM
inhibition [8]: < 50%
SMILES: Cc1ccc(CN2CCO[C@H](COc3ccccc3)C2)cc1C

IC50 [4]: 42 nM
Ki [4]: 11.6 nM
SMILES: COc1cc(CN2CCO[C@H](COc3ccccc3)C2)ccc1F

IC50 [4]: 38 nM
Ki [4]: 10.4 nM
Fu [5]: 0.019
Fu [6]: 0.01
inhibition [8]: < 50%
SMILES: COc1ccc(CN2CCO[C@H](COc3ccccc3)C2)cc1Cl

inhibition [1]: < 50%
inhibition [2]: < 50%
inhibition [3]: 83%
IC50 [4]: 38 nM
Ki [4]: 10.4 nM
inhibition [7]: 51%
inhibition [8]: 79%
SMILES: Fc1ccc(OC[C@@H]2CN(Cc3ccc(Cl)cc3)CCO2)cc1
